Reference: ChEMBL document CHEMBL3286090, “Cryptocaryol Structure-Activity Relationship Study of Cancer Cell Cytotoxicity and Ability to Stabilize PDCD4” (ACS Med Chem Lett, 2014)
The source made the active and inactive calls. The rule behind the calls is not given here.

Key:
MCF7 [1] = experiment: Cytotoxicity against human MCF7 cells after 72 hrs by MTT assay; assay type: functional, cell-based; details: MCF7, 72 h
Method in brief: (§1)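 Cancer cell lines exposed to compound over a concentration range; viability read by MTT; IC50 in μM derived from dose-response.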

HT-29 [2] = experiment: Cytotoxicity against human HT-29 cells after 72 hrs by MTT assay; assay type: functional, cell-based; details: HT-29, 72 h; method in brief: as §1
[3] = target: T1, Programmed cell death protein 4 (Homo sapiens) (UniProt Q53EL6); experiment: Inhibition of TPA-induced PDCD4 degradation in human MCF7 cells at 1 uM treated 30 mins before TPA challenge measured after 6 hrs by Western blot analysis relative to TPA treated control; assay type: cell-based
T1 sequence (whole entry): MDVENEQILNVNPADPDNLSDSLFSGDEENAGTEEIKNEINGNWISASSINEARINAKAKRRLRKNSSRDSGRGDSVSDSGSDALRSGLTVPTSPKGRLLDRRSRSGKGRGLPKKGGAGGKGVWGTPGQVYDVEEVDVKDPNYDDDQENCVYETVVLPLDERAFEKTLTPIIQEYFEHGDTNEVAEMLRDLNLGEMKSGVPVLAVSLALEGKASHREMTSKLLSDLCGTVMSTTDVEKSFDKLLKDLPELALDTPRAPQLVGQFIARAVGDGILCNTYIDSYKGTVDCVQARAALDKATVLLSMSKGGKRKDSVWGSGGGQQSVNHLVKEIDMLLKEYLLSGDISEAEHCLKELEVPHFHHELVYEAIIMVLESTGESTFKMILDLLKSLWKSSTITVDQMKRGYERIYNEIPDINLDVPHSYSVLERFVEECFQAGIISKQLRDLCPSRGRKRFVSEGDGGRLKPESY
Method in brief: (§2)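 MCF-7 seeded at 100,000 cells/well, grown 24 h, then given cryptocaryol analogues (1 μM) or rapamycin (10 nM). TPA (20 nM) added 30 min later. After a further 6 h, cells scraped and lysed in RIPA. Lysate run on 12% SDS-PAGE, blotted to PVDF, probed for PDCD4 and β-actin, chemiluminescence detection. Signal expressed relative to cells given TPA alone.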

[4] = Cytotoxicity against human H460 cells after 72 hrs by MTT assay; assay type: functional, cell-based; details: NCI-H460, 72 h; method in brief: as §1
MCF7 [5] = experiment: Potentiation of camptothecin-induced cytotoxicity against human MCF7 cells at 1 nM to 10 uM after 72 hrs by MTT assay; assay type: functional
HT-29 [6] = experiment: Potentiation of camptothecin-induced cytotoxicity against human HT-29 cells at 1 nM to 10 uM after 72 hrs by MTT assay; assay type: functional, cell-based
HT-29 [7] = experiment: Potentiation of camptothecin-induced cytotoxicity against human HT-29 cells at 1 uM after 72 hrs by MTT assay in presence of TPA; assay type: functional, cell-based
HT-29 [8] = experiment: Potentiation of digitoxin-induced cytotoxicity against human HT-29 cells at 1 uM after 72 hrs by MTT assay in absence of TPA; assay type: functional, cell-based
Method in brief: (§3)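 HT-29 cells pretreated for 12 h with cryptocaryol at 1 μM, with rapamycin at 10 nM as the reference stabilizer, then exposed to digitoxin over a concentration range without TPA. The read-out was the digitoxin IC50 under the combination.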

HT-29 [9] = experiment: Potentiation of camptothecin-induced cytotoxicity against human HT-29 cells at 1 uM after 72 hrs by MTT assay in absence of TPA; assay type: functional, cell-based
MCF7 [10] = experiment: Potentiation of digitoxin-induced cytotoxicity against human MCF7 cells at 1 nM to 10 uM after 72 hrs by MTT assay; assay type: functional
HT-29 [11] = experiment: Potentiation of digitoxin-induced cytotoxicity against human HT-29 cells at 1 nM to 10 uM after 72 hrs by MTT assay; assay type: functional, cell-based
HT-29 [12] = experiment: Potentiation of 5-fluorouracil-induced cytotoxicity against human HT-29 cells after 72 hrs by MTT assay in presence of TPA; assay type: functional, cell-based
MCF7 [13] = experiment: Potentiation of camptothecin-induced cytotoxicity against human MCF7 cells at 1 uM treated 30 mins before TPA challenge measured after 72 hrs by MTT assay; assay type: functional, cell-based
HT-29 [14] = experiment: Potentiation of 5-fluorouracil-induced cytotoxicity against human HT-29 cells after 72 hrs by MTT assay in absence of TPA; assay type: functional, cell-based
HT-29 [15] = experiment: Potentiation of camptothecin-induced cytotoxicity against human HT-29 cells after 72 hrs by MTT assay in presence of TPA; assay type: functional, cell-based
[16] = target: T1, Programmed cell death protein 4 (Homo sapiens); experiment: Inhibition of TPA-induced PDCD4 degradation in human MCF7 cells at 10 nM treated 30 mins before TPA challenge measured after 6 hrs by Western blot analysis relative to TPA treated control; assay type: cell-based; method in brief: as §2
HT-29 [17] = experiment: Potentiation of camptothecin-induced cytotoxicity against human HT-29 cells after 72 hrs by MTT assay in absence of TPA; assay type: functional, cell-based
HT-29 [18] = experiment: Potentiation of digitoxin-induced cytotoxicity against human HT-29 cells after 72 hrs by MTT assay in absence of TPA; assay type: functional, cell-based; method in brief: as §3
HT-29 [19] = experiment: Potentiation of 5-fluorouracil-induced cytotoxicity against human HT-29 cells after 72 hrs by MTT assay in absence of TPA

Row | Structure (SMILES) | IC50 (MCF7 [1]) [µM] | IC50 (HT-29 [2]) [µM] | Ratio [3] | IC50 [4] [µM] | further results
1 | CCCCCCCCCCCCCCC[C@@H](C[C@H](O)C[C@H](O)C[C@H](O)C[C@H](O)C[C@@H]1CC=CC(=O)O1)OC(C)=O | 13.3 | 4.9 | 1.9 | 7.8 | 
2 | CCCCCCCCCCCCCCC[C@@H](C[C@@H](O)C[C@@H](O)C[C@@H](O)C[C@@H](O)CCO)OC(C)=O | 162 | 1280 | 2.8 | > 1000 | 
3 | CCCCCCCCCCCCCCC[C@H](O)C[C@@H](O)C[C@@H](O)C[C@@H](O)C[C@@H](O)C[C@H]1CC=CC(=O)O1 | 8.1 | 4.2 | 3.6 | 5.4 | CI (MCF7 [5]): 0.78; Activity (HT-29 [6]): inactive; Activity (HT-29 [7]): inactive; Activity (HT-29 [8]): inactive; Activity (HT-29 [9]): inactive; CI (MCF7 [10]): 1.34; Activity (HT-29 [11]): inactive
4 | CCCCCCCCCCCCCCC[C@@H](O)C[C@H](O)C[C@H](O)C[C@H](O)C[C@H](O)C[C@@H]1CC=CC(=O)O1 | 25.8 | 4.1 | 3.8 | 7.9 | 
5 | CCCCCCCCCCCCCCC[C@H](C[C@H](O)C[C@H](O)C[C@H](O)C[C@H](O)C[C@@H]1CC=CC(=O)O1)OC(C)=O | 9 | 2.4 | 3.6 | 4 | 
6 | CCCCCCCCCCCCCCC[C@@H](C[C@@H](O)C[C@@H](O)C[C@@H](O)C[C@@H](O)C[C@H]1CC=CC(=O)O1)OC(C)=O | 5.8 | 2.9 | 4.5 | 3.8 | Activity (HT-29 [12]): inactive; CI (MCF7 [5]): 1.12; Activity (HT-29 [6]): inactive; Activity (HT-29 [7]): inactive; Activity (HT-29 [8]): inactive; Activity (HT-29 [9]): inactive; CI (MCF7 [10]): 1.04; Activity (MCF7 [13]): inactive; Activity (HT-29 [14]): inactive; Activity (HT-29 [11]): inactive
7 | CCCCCCCCCCCCCCC[C@H](O)C[C@@H](O)C[C@@H](O)C[C@@H](O)C[C@@H](O)CCO | > 500 | > 1500 | 1.8 | > 1500 | 
8 | CO[C@H]1C[C@@H]2CC[C@@H](C)[C@@](O)(O2)C(=O)C(=O)N2CCCC[C@H]2C(=O)O[C@H]([C@H](C)C[C@@H]2CC[C@@H](O)[C@H](OC)C2)CC(=O)[C@H](C)/C=C(\C)[C@@H](O)[C@@H](OC)C(=O)[C@H](C)C[C@H](C)/C=C/C=C/C=C/1C |  |  |  |  | Activity (HT-29 [15]): inactive; Ratio [16]: 6.6; Activity (HT-29 [14]): inactive; Activity (HT-29 [17]): inactive; Activity (HT-29 [18]): inactive; Activity (HT-29 [19]): inactive
